# Among all 2,300 compounds or so, about 25 (1%) were called active.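 The calls were made as follows: active = mean inhibition over three replicate wells above the hit threshold derived in the earlier primary screen (cut at about 45% in these data); inactive = the rest.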 The sample as a whole holds a higher share of actives than the screen did.
# Tested on: Hepatitis C virus core protein (core106 dimerization)
# Test: blockers of core106 self-association – biochemical, TR-FRET, triplicate, confirmation (AID 2152);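 also: 0% = DMSO wells and 100% = unlabelled core106 competitor control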
# Settings: TR-FRET GST-/Flag-core106 dimerization, HTRF; at 5 µM; stronger effect = higher value
# How it was run: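 Test system: GST- and Flag-tagged HCV core106 peptides, dimerization via antibody TR-FRET | Medium: HEPES/KF buffer, pH 7.45 | Also added: Eu(K)-anti-GST plus XL665-anti-FLAG antibodies | Times: 4 h incubation, 22.5 °C | Signal: TR-FRET, excitation 340 nm, emission 671 and 617 nm | Evaluation: Percent inhibition from emission ratio | Replication: Triplicate wells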
row,SMILES,inhibition
1,CN(C)c1ccc(/C=C/C=C2/SC(=S)N(c3ccccc3)C2=O)cc1,-12.6% (inactive)
2,O=C1COc2ccc(C(=O)COC(=O)/C=C/c3ccc(Br)o3)cc2N1,35.5% (inactive)
3,O=c1ccc2c(-c3ccccc3)c3ccc(O)cc3oc-2c1,-13.9% (inactive)
4,O=C(OCC(=O)N1CCN(C(=O)c2ccco2)CC1)c1cc(-c2ccco2)nc2ccccc12,30.6% (inactive)
5,CC1=C(C#N)C(=O)N(C2CCS(=O)(=O)C2)C(=O)/C1=C\c1ccco1 (stereo not given),56.2% (active)
6,O=C(COc1ccc([N+](=O)[O-])cc1)Nc1nnc(-c2cccnc2)s1,16.4% (inactive)
7,COc1cccc(-n2c(SCC(=O)Nc3cc(C)on3)nc3c([nH]c4ccccc43)c2=O)c1,-2.22% (inactive)
8,Cc1ccc(NC(=O)CN2C(=O)N/C(=C/c3ccco3)C2=O)cc1,-4.53% (inactive)
9,CN(C(=O)COC(=O)c1cc(-c2ccco2)nc2ccccc12)C1CCS(=O)(=O)C1 (stereo not given),49.6% (active)
10,O=C(O)CCC(=O)N1N=C(c2cccs2)CC1c1cn(-c2ccccc2)nc1-c1ccccc1 (stereo not given),7.42% (inactive)
11,O=C(CN(c1ccc(Cl)c(C(F)(F)F)c1)S(=O)(=O)c1ccccc1)N/N=C/c1cccc2c1OCCO2,-4.47% (inactive)
12,Cc1ccc(C)c(NC(=O)CSc2nc3nc(-c4cccs4)cc(C(F)(F)F)c3c(=O)[nH]2)c1,4.9% (inactive)
13,O=C(O)C/C(=C\c1cc(Cl)c2c(c1)OCO2)c1nc2ccccc2s1,4.02% (inactive)
14,Cc1ccc(OCC(=O)c2cc(C)c(C)cc2C)c([N+](=O)[O-])n1,-9.54% (inactive)
15,COc1ccc(-n2nc3cc(C)c(NC(=S)NC(=O)c4ccccc4C)cc3n2)cc1,14.3% (inactive)
16,COc1ccc(CC(=O)Nc2ccc(-c3nnc(-c4ccccc4)o3)cc2)cc1OC,56.3% (active)
17,Cc1ccc(C)c(S(=O)(=O)N2CCC(c3nc4c(nnn4Cc4ccc5c(c4)OCCO5)c(=O)[nH]3)CC2)c1,7.31% (inactive)
18,C/C=C\C=C/C(=O)Nc1cccc(C2=NOC3(C2)C[C@@H](C(N)=O)N(C(=O)[C@H]2CCC(=O)N2)C3)c1 (stereo not given in full),-14.3% (inactive)
19,CC(C)Cc1nc(N2CCN(C(=O)c3ccco3)CC2)c(C#N)c2c1CCC2,-9.13% (inactive)
20,O=C(Nc1ccc(NC(=S)NC(=O)C(c2ccccc2)c2ccccc2)cc1)c1ccccc1,5.69% (inactive)
21,Cc1ccc2nc(/C(C#N)=C\c3ccc(Oc4ccc(C(F)(F)F)cc4[N+](=O)[O-])cc3)[nH]c2c1,-6.22% (inactive)
22,COc1ccc(CC(=O)OCC(=O)Nc2ncc(Cl)cc2Cl)cc1,-1.83% (inactive)

row,SMILES,inhibition
1,COc1cc(-c2cc(C(=O)OCC(=O)Nc3ccc4c(c3)OCO4)c3ccccc3n2)cc(OC)c1OC,4.02% (inactive)
2,CCN(CC(=O)Nc1ccc(OC)cc1)C(=O)Cc1cccs1,6.25% (inactive)
3,CCOC(=O)c1nn(-c2ccccc2C)c2nc(-c3ccc(Cl)cc3)c(C#N)c(=O)n12,3.54% (inactive)
4,CCN(CC)c1ccc(/C=N/NC(=O)Cc2nnc(NC(=O)Nc3ccccc3)s2)cc1,-1.4% (inactive)
5,O=C(Nc1ccc(Cl)c(Cl)c1)Nc1nnc(-c2ccncc2)s1,38.8% (inactive)
6,Cc1ccc(Cn2c(C(C)Nc3nc(-c4ccc(Cl)c([N+](=O)[O-])c4)cs3)nc3cc(C(F)(F)F)ccc32)cc1 (stereo not given),5.29% (inactive)
7,O=C(Nc1ccc2c(c1)OCO2)c1cc(-c2cccnc2)nc2ccccc12,-0.48% (inactive)
8,CCN(CC)c1cc2nc(C)n(Cc3ccccc3)c(=O)c2cc1NC(=O)C1CC1,3.07% (inactive)
9,Cc1ccc(-c2csc(C3=C(O)CN(NC(=O)c4ccc([N+](=O)[O-])cc4)C3=N)n2)cc1,6.2% (inactive)
10,N#CC1=C(N)SC(N)=C(C#N)C1CCc1ccccc1,-1.8% (inactive)
11,O=C(NNC(=O)c1cccc(-n2cccc2)c1)c1ccc(F)cc1,9.23% (inactive)
12,COc1ccc(C(=O)[C@H]2[C@H]3C(=O)N(c4ccc(C)cc4)C(=O)[C@H]3C3C=CC=NN32)cc1 (stereo not given in full),2.52% (inactive)
13,COc1ccccc1/C=C/C=c1\sc2nc(=O)c(Cc3ccccc3)nn2c1=O,46.4% (active)
14,COc1ccccc1N1CCN(C(=O)c2ccc3c(c2)NC(=O)C(CSCc2ccccc2C)N3)CC1 (stereo not given),25.3% (inactive)
15,COc1ccc(CC(=O)Nc2ccc(-c3nnc(-c4ccccc4)o3)cc2)cc1,11.4% (inactive)
16,COc1cccc2cc(/C(C)=N/Nc3nc(-c4cc(C)ccc4C)cs3)c(=O)oc12,16.7% (inactive)
17,Cc1ccc2c(c1C)NC(C(=O)O)C1CC=CC21 (stereo not given),17.4% (inactive)
18,COc1ccc(-c2cc(C(=O)Nc3sc4c(c3C#N)CCCC4)c3ccccc3n2)cc1OC,-1.02% (inactive)
19,COc1ccc(-c2cc(OC(=O)c3ccc(F)cc3)c3c(C)oc(C)c3c(=O)c2)cc1,0.02% (inactive)
20,N#C/C(=N\Nc1ccc(S(=O)(=O)N2CCc3ccccc32)cc1)C(N)=S,-0.77% (inactive)
21,O=C(COC(=O)c1ccccc1Oc1ccccc1)NCc1ccco1,-1.91% (inactive)
22,COc1ccccc1Nc1ncc(-c2cccs2)s1,-8.18% (inactive)

row,SMILES,inhibition
1,O=C(/C=C\c1ccc2c(c1)OCO2)Nc1c2c(nn1-c1ccc(Cl)cc1)CSC2,-1.47% (inactive)
2,Cc1ccc(C2C(C#N)=C(N)Oc3c2sc2ccccc32)o1 (stereo not given),14% (inactive)
3,NC(=O)c1ccsc1NC(=O)COC(=O)/C=C/c1ccc([N+](=O)[O-])cc1,7.73% (inactive)
4,COc1ccc(/C=N/NC(=O)c2nn(-c3ccc(Cl)cc3)c(=O)c3c(N)scc23)cc1,9.33% (inactive)
5,Cc1ccccc1N1C(S)=C(C#N)C(=O)NC1c1ccco1 (stereo not given),9.88% (inactive)
6,O=C(/C=C/c1ccc2ccccc2n1)N1CCN(c2ccccc2)CC1,-3.48% (inactive)
7,COc1ccc(C2=NN(c3nc(-c4ccccc4)c(CC(=O)O)s3)C(c3ccco3)C2)cc1 (stereo not given),51.3% (active)
8,N#Cc1c(-c2cccc(F)c2)cc(-c2ccccc2)nc1Br,9.78% (inactive)
9,O=C(NCc1ccco1)C1Cc2ccccc2CN1S(=O)(=O)c1ccccc1F (stereo not given),18.4% (inactive)
10,COc1ccc(C(=S)N2CCOCC2)cc1OC(=O)c1cc([N+](=O)[O-])c(C)c([N+](=O)[O-])c1,3.86% (inactive)
11,Cc1ccc(C2C(C#N)=C(N)SC(N)=C2C#N)c(C)c1,58% (active)
12,COc1ccc(-n2c(-c3ccccc3)nc(=S)c3c2CCCC3)cc1,33.8% (inactive)
13,Cc1cc(C(=O)OCC(=O)c2cccc([N+](=O)[O-])c2)c2cccc(C)c2n1,13.6% (inactive)
14,COc1cccc2c1NC(C(=O)O)C1CC=CC21 (stereo not given),8.1% (inactive)
15,CN1CCc2c(sc3c2c(=O)n(-c2ccccc2)c2nnc(SCc4ccccc4)n32)C1,3.83% (inactive)
16,CC(C)(C)c1nnc2sc(SC/C(O)=C(\C#N)c3nc4ccccc4[nH]3)nn2c1=O,0.37% (inactive)
17,COc1ccccc1NS(=O)(=O)c1cc(NC(=O)Nc2ccc(Cl)cc2Cl)ccc1N1CCCCC1,-5.21% (inactive)
18,CCn1cc([N+](=O)[O-])c(C(=O)N2N=C(c3cccc4ccccc34)CC2c2ccccc2O)n1 (stereo not given),7.15% (inactive)
19,O=C(N/N=C/c1ccc([N+](=O)[O-])o1)c1cn(-c2ccccc2)nc1-c1ccc(Cl)cc1,-1.11% (inactive)
20,Cc1cc([N+](=O)[O-])cc2c1NC(c1ccccn1)C1CC=CC21 (stereo not given),8.17% (inactive)
21,COc1ccc(C2CC(c3ccccc3)=NN2c2ccc(/C=N/NC(=O)c3ccncc3)cc2)cc1 (stereo not given),-1.14% (inactive)
22,COc1ccc(/C=C/C(=O)Nc2cc(C)nn2-c2nc3ccccc3n2Cc2cccc([N+](=O)[O-])c2)cc1,-5.15% (inactive)

row,SMILES,inhibition
1,O=c1c2ccccc2nc2sc3ccccc3n12,-1% (inactive)
2,CCOC(=O)c1cccc(NC(=O)C2CCCN(c3nnc(N4CCCC4=O)s3)C2)c1 (stereo not given),-7.1% (inactive)
3,COc1ccc(C(=O)N/N=C(\C)c2ccc3c(c2)C2C=CCC2C(c2ccccc2)N3)cc1 (stereo not given),1.09% (inactive)
4,CCOc1cc(/C=N/NC(N)=O)cc(Br)c1OCC(=O)Nc1cccc2ccccc12,2.46% (inactive)
5,O=C(COC(=O)/C=C/c1ccc(Br)o1)Nc1ccc2[nH]c(=O)[nH]c2c1,24.5% (inactive)
6,O=C(Nc1nnc(-c2ccccc2Cl)o1)c1nc2ccccc2s1,-8.09% (inactive)
7,Cc1ccc(NC(=O)c2cc(-c3ccc(C)o3)nc3ccccc23)cc1,-0.19% (inactive)
8,CN(CC(=O)Nc1ccc(F)cc1)C(=O)c1cc(-c2ccco2)nc2ccccc12,13.3% (inactive)
9,CCOc1ccccc1C1C(C#N)=C(N)SC(N)=C1C#N,1.92% (inactive)
10,CCOC(=O)C1=C(c2ccccc2)NC(=S)NC1c1cc([N+](=O)[O-])ccc1OC (stereo not given),-1.99% (inactive)
11,O=C(O)C1Nc2c(O)cccc2C2C=CCC12 (stereo not given),53.8% (active)
12,CC(C)C(C)(C#N)NC(=O)CSc1nc2scc(-c3ccco3)c2c(=O)n1-c1ccccc1 (stereo not given),-0.21% (inactive)
13,CCCCn1c(SCC(=O)Nc2cc(C)on2)nc2ccccc2c1=O,54.9% (active)
14,CS(=O)(=O)N1CCc2cc(-c3csc(NC(=O)C(c4ccccc4)c4ccccc4)n3)ccc21,-5% (inactive)
15,Cc1cc(C(=O)CSc2nnc(-c3ccc(OC(F)F)cc3)o2)c(C)n1Cc1cccs1,-10.5% (inactive)
16,Cc1ccc(C2CC(=O)N3CN(c4ccc(Br)cc4)CSC3=C2C#N)o1 (stereo not given),-1.74% (inactive)
17,C=CCOc1ccc(-c2nc3c(c(=O)[nH]c(=O)n3Cc3ccccc3)n2CCCOC)cc1,3% (inactive)
18,COc1ccccc1NC(=O)c1ccc(SCC(=O)NCc2ccccc2Cl)c([N+](=O)[O-])c1,-1.75% (inactive)
19,O=C(Nc1ccccc1)c1ccc(Nc2c([N+](=O)[O-])cc([N+](=O)[O-])c3ccccc23)cc1,1.02% (inactive)

# Source: PubChem BioAssay AID2152 (The Scripps Research Institute Molecular Screening Center, 2009)
